Legend:
Escherichia coli [1] = test: Inhibition of Escherichia coli DHDPS-catalyzed condensation of pyruvate and aspartate semi-aldehyde at 5 mM measured after 1 min by UV-spectrophotometric analysis
Procedure, shortened: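 E. coli DHDPS in 200 mM HEPES pH 8.0 was pre-incubated 1 min with inhibitor (from 100% DMSO; final 5 mM), with a DMSO-only control. Activity was then read by the coupled DHDPR assay, following NADPH oxidation at 340 nm at 30 °C. The result is % inhibition relative to the control.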

[2] = (§1) Inhibition of Escherichia coli DHDPS-catalyzed condensation of pyruvate and aspartate semi-aldehyde by UV-spectrophotometric analysis; conditions: read-out: Ki(app)
Procedure, shortened: (§2)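 Time-dependent assay: DHDPS in HEPES pH 8.0 (raised to 500 mM for the acidic inhibitor) was pre-incubated with inhibitor at 0.5–25 mM. Aliquots were serially diluted before adding to substrates, and residual rate was measured by DHDPR/NADPH coupling at 340 nm at 30 °C. Decay curves of v_t/v_0 were fitted per Copeland. Ki app came from a y-intercept isotherm midpoint, and Ki* app from k_obs versus [I].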

Escherichia coli [3] = test: as §1; conditions: TDE = time-dependent effect; procedure, shortened: as §2
Escherichia coli [4] = test: Inhibition of Escherichia coli DHDPS-catalyzed condensation of pyruvate and aspartate semi-aldehyde at 50 mM after 60 mins by UV-spectrophotometric analysis

inhibition (Escherichia coli [1]) [%] | inhibition (Escherichia coli [3]) | inhibition (Escherichia coli [4]) [%] | Structure (SMILES) | Ki [2] [µM]
15 | – | – | COC(=O)/C(=N\O)c1cccc(/C(=N/O)C(=O)OC)c1 | 330
10 | tde | – | O=C(O)C(=O)c1cccc(C(=O)C(=O)O)c1O | 290
23 | – | 34 | O=C(O)/C(=N\O)c1cccc(/C(=N/O)C(=O)O)c1 | –
49 | – | – | O=C(O)C(=O)c1cccc(C(=O)C(=O)O)c1 | 2960
2 | – | – | COC(=O)C(=O)c1cccc(C(=O)C(=O)OC)c1 | –
10 | tde | – | COC(=O)C(=O)c1cccc(C(=O)C(=O)OC)c1O | 40

Source: ChEMBL document CHEMBL1955825, “1,3-Phenylene bis(ketoacid) derivatives as inhibitors of Escherichia coli dihydrodipicolinate synthase” (Bioorg Med Chem, 2012)
